Measured values from ChEMBL document CHEMBL5058577, “EUbOPEN Chemogenomics Library 2 (Multiplex)” (2022).

Tested on: Fibroblast
Experiment: Multiplex assay against human fibroblast
Format: toxicity, cell-based
Procedure, shortened: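 Cells were classed with CellPathfinder machine-learning gating, first as Hoechst high-intensity objects or normal cells, then (normal cells) as healthy, pyknosed or fragmented nuclei, and finally (pyknosed cells) as mitotic or apoptotic. Staining of live cells at seeding used Hoechst33342, BioTracker Green Microtubule Cytoskeleton Dye, MitoTracker Red and Annexin V Alexa Fluor 680, with imaging on a CQ1 microscope at 37°C and 5% CO2 after compound addition. Tubulin, mitochondrial-mass and membrane-permeability phenotypes are per cents of healthy-nucleus cells.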

[1] = 12 h, 1 µM, compound concentration 1 uM, replicate 1
[2] = 12 h, 1 µM, compound concentration 1 uM, replicate 2
[3] = 12 h, 10 µM, compound concentration 10 uM, replicate 1
[4] = 12 h, 10 µM, compound concentration 10 uM, replicate 2
[5] = 24 h, 1 µM, compound concentration 1 uM, replicate 1
[6] = 24 h, 1 µM, compound concentration 1 uM, replicate 2
[7] = 24 h, 10 µM, compound concentration 10 uM, replicate 1
[8] = 24 h, 10 µM, compound concentration 10 uM, replicate 2
[9] = 48 h, 1 µM, compound concentration 1 uM, replicate 1
[10] = 48 h, 1 µM, compound concentration 1 uM, replicate 2
[11] = 48 h, 10 µM, compound concentration 10 uM, replicate 1
[12] = 48 h, 10 µM, compound concentration 10 uM, replicate 2

Cc1cc(-c2ccc3c(c2)CC[C@H]3N2CC3(CCN(C(=O)Cc4cn5cc(C)sc5n4)CC3)C2)ncn1 [PF-5190457]
Population Apoptotic (%) [1]: 29% | Population Fragmented Nuclei (%) [1]: 16% | Population Healthy Nuclei (%) [1]: 71% | Population Hoechst High Intensity Objects (%) [1]: 4% | Population Membrane Permeable-Phenotype (%) [1]: 1% | Population Mitochondria Different-Phenotype (%) [1]: 5% | Population Mitotic Cells (%) [1]: 70% | Population Normal (%) [1]: 96% | Population Pyknosed Nuclei (%) [1]: 11% | Population Tubulin-Different-Phenotype (%) [1]: 24% | Total Cell Count [1]: 150 | Population Apoptotic (%) [2]: 30% | Population Fragmented Nuclei (%) [2]: 18% | Population Healthy Nuclei (%) [2]: 46% | Population Membrane Permeable-Phenotype (%) [2]: 9% | Population Mitochondria Different-Phenotype (%) [2]: 0% | Population Normal (%) [2]: 95% | Population Pyknosed Nuclei (%) [2]: 34% | Population Tubulin-Different-Phenotype (%) [2]: 48% | Total Cell Count [2]: 121 | Population Apoptotic (%) [3]: 36% | Population Fragmented Nuclei (%) [3]: 17% | Population Healthy Nuclei (%) [3]: 63% | Population Hoechst High Intensity Objects (%) [3]: 4% | Population Membrane Permeable-Phenotype (%) [3]: 1% | Population Mitochondria Different-Phenotype (%) [3]: 5% | Population Mitotic Cells (%) [3]: 63% | Population Normal (%) [3]: 95% | Population Pyknosed Nuclei (%) [3]: 18% | Population Tubulin-Different-Phenotype (%) [3]: 38% | Total Cell Count [3]: 186 | Population Apoptotic (%) [4]: 45% | Population Fragmented Nuclei (%) [4]: 20% | Population Healthy Nuclei (%) [4]: 55% | Population Hoechst High Intensity Objects (%) [4]: 1% | Population Membrane Permeable-Phenotype (%) [4]: 6% | Population Mitochondria Different-Phenotype (%) [4]: 4% | Population Mitotic Cells (%) [4]: 54% | Population Normal (%) [4]: 98% | Population Pyknosed Nuclei (%) [4]: 24% | Population Tubulin-Different-Phenotype (%) [4]: 56% | Total Cell Count [4]: 138 | Population Apoptotic (%) [5]: 54% | Population Fragmented Nuclei (%) [5]: 19% | Population Healthy Nuclei (%) [5]: 72% | Population Hoechst High Intensity Objects (%) [5]: 2% | Population Membrane Permeable-Phenotype (%) [5]: 1% | Population Mitochondria Different-Phenotype (%) [5]: 4% | Population Mitotic Cells (%) [5]: 45% | Population Normal (%) [5]: 97% | Population Pyknosed Nuclei (%) [5]: 7% | Population Tubulin-Different-Phenotype (%) [5]: 26% | Total Cell Count [5]: 141 | Population Apoptotic (%) [6]: 15% | Population Fragmented Nuclei (%) [6]: 23% | Population Healthy Nuclei (%) [6]: 43% | Population Hoechst High Intensity Objects (%) [6]: 3% | Population Membrane Permeable-Phenotype (%) [6]: 5% | Population Mitochondria Different-Phenotype (%) [6]: 5% | Population Mitotic Cells (%) [6]: 84% | Population Normal (%) [6]: 96% | Population Pyknosed Nuclei (%) [6]: 32% | Population Tubulin-Different-Phenotype (%) [6]: 54% | Total Cell Count [6]: 126 | Population Apoptotic (%) [7]: 44% | Population Fragmented Nuclei (%) [7]: 19% | Population Healthy Nuclei (%) [7]: 64% | Population Hoechst High Intensity Objects (%) [7]: 3% | Population Membrane Permeable-Phenotype (%) [7]: 0% | Population Mitochondria Different-Phenotype (%) [7]: 6% | Population Mitotic Cells (%) [7]: 55% | Population Normal (%) [7]: 96% | Population Pyknosed Nuclei (%) [7]: 16% | Population Tubulin-Different-Phenotype (%) [7]: 37% | Total Cell Count [7]: 180 | Population Apoptotic (%) [8]: 53% | Population Fragmented Nuclei (%) [8]: 25% | Population Healthy Nuclei (%) [8]: 49% | Population Hoechst High Intensity Objects (%) [8]: 5% | Population Membrane Permeable-Phenotype (%) [8]: 1% | Population Mitochondria Different-Phenotype (%) [8]: 7% | Population Mitotic Cells (%) [8]: 46% | Population Normal (%) [8]: 94% | Population Pyknosed Nuclei (%) [8]: 25% | Population Tubulin-Different-Phenotype (%) [8]: 60% | Total Cell Count [8]: 134 | Population Apoptotic (%) [9]: 78% | Population Fragmented Nuclei (%) [9]: 30% | Population Healthy Nuclei (%) [9]: 59% | Population Hoechst High Intensity Objects (%) [9]: 6% | Population Membrane Permeable-Phenotype (%) [9]: 2% | Population Mitochondria Different-Phenotype (%) [9]: 2% | Population Mitotic Cells (%) [9]: 21% | Population Normal (%) [9]: 93% | Population Pyknosed Nuclei (%) [9]: 9% | Population Tubulin-Different-Phenotype (%) [9]: 23% | Total Cell Count [9]: 157 | Population Apoptotic (%) [10]: 34% | Population Fragmented Nuclei (%) [10]: 32% | Population Healthy Nuclei (%) [10]: 47% | Population Hoechst High Intensity Objects (%) [10]: 2% | Population Membrane Permeable-Phenotype (%) [10]: 14% | Population Mitochondria Different-Phenotype (%) [10]: 6% | Population Mitotic Cells (%) [10]: 65% | Population Normal (%) [10]: 97% | Population Pyknosed Nuclei (%) [10]: 20% | Population Tubulin-Different-Phenotype (%) [10]: 68% | Total Cell Count [10]: 132 | Population Apoptotic (%) [11]: 63% | Population Fragmented Nuclei (%) [11]: 22% | Population Healthy Nuclei (%) [11]: 66% | Population Hoechst High Intensity Objects (%) [11]: 6% | Population Membrane Permeable-Phenotype (%) [11]: 0% | Population Mitochondria Different-Phenotype (%) [11]: 12% | Population Mitotic Cells (%) [11]: 36% | Population Normal (%) [11]: 93% | Population Pyknosed Nuclei (%) [11]: 10% | Population Tubulin-Different-Phenotype (%) [11]: 37% | Total Cell Count [11]: 192 | Population Apoptotic (%) [12]: 62% | Population Fragmented Nuclei (%) [12]: 30% | Population Healthy Nuclei (%) [12]: 51% | Population Hoechst High Intensity Objects (%) [12]: 1% | Population Membrane Permeable-Phenotype (%) [12]: 5% | Population Mitochondria Different-Phenotype (%) [12]: 14% | Population Mitotic Cells (%) [12]: 37% | Population Normal (%) [12]: 98% | Population Pyknosed Nuclei (%) [12]: 18% | Population Tubulin-Different-Phenotype (%) [12]: 64% | Total Cell Count [12]: 135
